ChEMBL document CHEMBL1135893, “Synthesis and mode of action of hydrophobic derivatives of the glycopeptide antibiotic eremomycin and des-(N-methyl-D-leucyl)eremomycin against glycopeptide-sensitive and -resistant bacteria” (J Med Chem, 2002)
pIC50: −log10 of the molar value.

Key:
[1] = tested on: Nucleic Acid; test: Inhibition of the peptidoglycan synthesis in the absence of dipeptide bonding using UDP-MurNAc-pentapeptide; format: nucleic-acid assay
Summary of the method: (§1)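 Peptidoglycan synthesis run on filter plates with E. coli OV58 (pTA9) membranes, UDP-MurNAc-pentapeptide or UDP-MurNAc-tetrapeptide plus UDP-N-acetyl-[14C]-D-glucosamine as substrates; radiolabel incorporation into peptidoglycan measured. IC50 from at least six drug concentrations in duplicate, fitted by four-parameter logistic nonlinear regression.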

[2] = tested on: Nucleic Acid; test: Inhibition of the peptidoglycan synthesis in the absence of dipeptide bonding using UDP-MurNAc-tetrapeptide; format: nucleic-acid assay; summary of the method: as §1
[3] = tested on: Nucleic Acid; test: Ratio UDP-MurNAc-tetrapeptide to UDP-MurNAc-Pentapeptide; format: nucleic-acid assay
[4] = tested on: Enterococcus faecium; test: Antibacterial activity evaluated as minimum inhibitory concentration against 569 Enterococcus faecium (GRE); format: functional
Summary of the method: (§2)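 Broth microdilution in Mueller Hinton broth per NCCLS procedure; repeat results usually identical, always within 2-fold. GISA strains 3797 (HIP-5836 New Jersey) and 3798 (HIP-5827 Michigan); 533 S. epidermidis and 602 S. haemolyticus are clinical isolates; vancomycin-resistant enterococci have confirmed genotype.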

[5] = tested on: Enterococcus faecalis; test: Antibacterial activity evaluated as minimum inhibitory concentration against 559 Enterococcus faecalis (GSE); format: functional; parameters: unit not given beside the values; summary of the method: as §2
[6] = tested on: Enterococcus faecalis; test: Antibacterial activity evaluated as minimum inhibitory concentration against 560 Enterococcus faecalis (GRE); format: functional; summary of the method: as §2
[7] = tested on: Enterococcus faecium; test: Antibacterial activity evaluated as minimum inhibitory concentration against 568 Enterococcus faecium (GSE); format: functional; summary of the method: as §2
[8] = tested on: Staphylococcus aureus; test: Antibacterial activity evaluated as minimum inhibitory concentration against 3797 Staphylococcus aureus (GISA); format: functional; parameters: unit not given beside the values; summary of the method: as §2
[9] = tested on: Staphylococcus aureus; test: Antibacterial activity evaluated as minimum inhibitory concentration against 3798 Staphylococcus aureus (GISA); format: functional; parameters: unit not given beside the values; summary of the method: as §2
[10] = tested on: Staphylococcus epidermidis; test: Antibacterial activity evaluated as minimum inhibitory concentration against 533 Staphylococcus epidermidis; format: functional; summary of the method: as §2
[11] = tested on: Staphylococcus haemolyticus; test: Antibacterial activity evaluated as minimum inhibitory concentration against 602 Staphylococcus haemolyticus; parameters: unit not given beside the values

| Structure (SMILES) | pIC50 [1] | pIC50 [2] | Ratio [3] | MIC [4] | MIC [5] | MIC [6] | MIC [7] | MIC [8] | MIC [9] | MIC [10] | MIC [11] |
| --- | --- | --- | --- | --- | --- | --- | --- | --- | --- | --- | --- |
| CN[C@@H](CC(C)C)C(=O)N[C@H]1C(=O)N[C@@H](CC(N)=O)C(=O)N[C@H]2C(=O)N[C@H]3C(=O)N[C@H](C(=O)N[C@H](C(=O)O)c4cc(O)cc(O)c4-c4cc3ccc4O)[C@H](O[C@H]3C[C@@](C)(N)[C@@H](O)[C@@H](C)O3)c3cccc(c3)Oc3cc2cc(c3O[C@@H]2O[C@@H](CO)[C@H](O)[C@@H](O)[C@@H]2O[C@H]2C[C@@](C)(NCc3ccc(-c4ccc(Cl)cc4)cc3)[C@@H](O)[C@@H](C)O2)Oc2ccc(cc2Cl)[C@H]1O | 6.92 | 5.57 | 23 | – | – | – | – | – | – | – | – |
| CN[C@H](CC(C)C)C(=O)N[C@H]1C(=O)N[C@@H](CC(N)=O)C(=O)N[C@H]2C(=O)N[C@H]3C(=O)N[C@H](C(=O)N[C@H](C(=O)O)c4cc(O)cc(O)c4-c4cc3ccc4O)[C@H](O[C@H]3C[C@@](C)(N)[C@@H](O)[C@@H](C)O3)c3cccc(c3)Oc3cc2cc(c3O[C@@H]2O[C@@H](CO)[C@H](O)[C@@H](O)[C@@H]2O[C@H]2C[C@@](C)(N)[C@@H](O)[C@@H](C)O2)Oc2ccc(cc2Cl)[C@H]1O | – | – | – | >128 | 0.25 | >128 | 0.25 | 8 | 8 | 0.25 | 0.25 |
| CCCCCCCCCCNC(=O)[C@H]1NC(=O)[C@H]2NC(=O)[C@H](NC(=O)[C@@H]3NC(=O)[C@H](CC(N)=O)NC(=O)[C@H](NC(=O)[C@@H](CC(C)C)NC)[C@H](O)c4ccc(c(Cl)c4)Oc4cc3cc(c4O[C@@H]3O[C@@H](CO)[C@H](O)[C@@H](O)[C@@H]3O[C@H]3C[C@@](C)(N)[C@@H](O)[C@@H](C)O3)Oc3cccc(c3)[C@H]2O[C@H]2C[C@@](C)(N)[C@@H](O)[C@@H](C)O2)c2ccc(O)c(c2)-c2c(O)cc(O)cc21 | 5.89 | 5.19 | 5 | 2 | 1 | 4 | 0.5 | 4 | 4 | 0.13 | 0.13 |
| C[C@H]1O[C@@H](O[C@@H]2[C@H](Oc3c4cc5cc3Oc3ccc(cc3Cl)[C@@H](O)[C@@H](N)C(=O)N[C@@H](CC(N)=O)C(=O)N[C@H]5C(=O)N[C@H]3C(=O)N[C@H](C(=O)N[C@H](C(=O)NCc5ccc(-c6ccc(Cl)cc6)cc5)c5cc(O)cc(O)c5-c5cc3ccc5O)[C@H](O[C@H]3C[C@@](C)(N)[C@@H](O)[C@@H](C)O3)c3cccc(c3)O4)O[C@@H](CO)[C@H](O)[C@H]2O)C[C@@](C)(N)[C@H]1O | – | – | – | 2 | 4 | 4 | 4 | 8 | 8 | 4 | 4 |
| C[C@H]1O[C@@H](O[C@@H]2[C@H](Oc3c4cc5cc3Oc3ccc(cc3Cl)[C@@H](O)[C@@H](N)C(=O)N[C@@H](CC(N)=O)C(=O)N[C@H]5C(=O)N[C@H]3C(=O)N[C@H](C(=O)N[C@H](C(=O)O)c5cc(O)cc(O)c5-c5cc3ccc5O)[C@H](O[C@H]3C[C@@](C)(N)[C@@H](O)[C@@H](C)O3)c3cccc(c3)O4)O[C@@H](CO)[C@H](O)[C@H]2O)C[C@@](C)(NCc2ccc(-c3ccc(Cl)cc3)cc2)[C@H]1O | 5.11 | 5.04 | 1.2 | 8 | 4 | 8 | 4 | 8 | 8 | 4 | 4 |
| CCCCCCCCCCN[C@]1(C)C[C@H](O[C@@H]2[C@H](Oc3c4cc5cc3Oc3ccc(cc3Cl)[C@@H](O)[C@@H](N)C(=O)N[C@@H](CC(N)=O)C(=O)N[C@H]5C(=O)N[C@H]3C(=O)N[C@H](C(=O)N[C@H](C(=O)O)c5cc(O)cc(O)c5-c5cc3ccc5O)[C@H](O[C@H]3C[C@@](C)(N)[C@@H](O)[C@@H](C)O3)c3cccc(c3)O4)O[C@@H](CO)[C@H](O)[C@H]2O)O[C@H](C)[C@@H]1O | – | – | – | 16 | 8 | 16 | 8 | 8 | 16 | 4 | 8 |
| CN[C@@H](CC(C)C)C(=O)N[C@H]1C(=O)N[C@@H](CC(N)=O)C(=O)N[C@H]2C(=O)N[C@H]3C(=O)N[C@H](C(=O)N[C@H](C(=O)O)c4cc(O)cc(O)c4-c4cc3ccc4O)[C@H](O[C@H]3C[C@@](C)(N)[C@@H](O)[C@@H](C)O3)c3cccc(c3)Oc3cc2cc(c3O[C@@H]2O[C@@H](CO)[C@H](O)[C@@H](O)[C@@H]2O[C@H]2C[C@@](C)(N)[C@@H](O)[C@@H](C)O2)Oc2ccc(cc2Cl)[C@H]1O | 6.52 | < 3.19 | > 2300 | – | – | – | – | – | – | – | – |
| C[C@H]1O[C@@H](O[C@@H]2[C@H](Oc3c4cc5cc3Oc3ccc(cc3Cl)[C@@H](O)[C@@H](N)C(=O)N[C@@H](CC(N)=O)C(=O)N[C@H]5C(=O)N[C@H]3C(=O)N[C@H](C(=O)N[C@H](C(=O)O)c5cc(O)cc(O)c5-c5cc3ccc5O)[C@H](O[C@H]3C[C@@](C)(N)[C@@H](O)[C@@H](C)O3)c3cccc(c3)O4)O[C@@H](CO)[C@H](O)[C@H]2O)C[C@@](C)(N)[C@H]1O | – | – | – | >128 | 16 | >128 | 16 | 64 | 64 | 16 | 16 |
| CN[C@H](CC(C)C)C(=O)N[C@H]1C(=O)N[C@@H](CC(N)=O)C(=O)N[C@H]2C(=O)N[C@H]3C(=O)N[C@H](C(=O)N[C@H](C(=O)O)c4cc(O)c(CNCc5ccc(-c6ccc(Cl)cc6)cc5)c(O)c4-c4cc3ccc4O)[C@H](O[C@H]3C[C@@](C)(N)[C@@H](O)[C@@H](C)O3)c3cccc(c3)Oc3cc2cc(c3O[C@@H]2O[C@@H](CO)[C@H](O)[C@@H](O)[C@@H]2O[C@H]2C[C@@](C)(N)[C@@H](O)[C@@H](C)O2)Oc2ccc(cc2Cl)[C@H]1O | – | – | – | 8 | 1 | 16 | 1 | 2 | 2 | 0.5 | 0.25 |
| CN[C@H](CC(C)C)C(=O)N[C@H]1C(=O)N[C@@H](CC(N)=O)C(=O)N[C@H]2C(=O)N[C@H]3C(=O)N[C@H](C(=O)N[C@H](C(=O)NCc4ccc(-c5ccc(Cl)cc5)cc4)c4cc(O)cc(O)c4-c4cc3ccc4O)[C@H](O[C@H]3C[C@@](C)(N)[C@@H](O)[C@@H](C)O3)c3cccc(c3)Oc3cc2cc(c3O[C@@H]2O[C@@H](CO)[C@H](O)[C@@H](O)[C@@H]2O[C@H]2C[C@@](C)(N)[C@@H](O)[C@@H](C)O2)Oc2ccc(cc2Cl)[C@H]1O | – | – | – | 4 | 2 | 4 | 1 | 4 | 4 | 2 | 1 |
| CCCCCCCCCCNCc1c(O)cc2c(c1O)-c1cc(ccc1O)[C@H]1NC(=O)[C@@H]3NC(=O)[C@H](CC(N)=O)NC(=O)[C@H](NC(=O)[C@@H](CC(C)C)NC)[C@H](O)c4ccc(c(Cl)c4)Oc4cc3cc(c4O[C@@H]3O[C@@H](CO)[C@H](O)[C@@H](O)[C@@H]3O[C@H]3C[C@@](C)(N)[C@@H](O)[C@@H](C)O3)Oc3cccc(c3)[C@@H](O[C@H]3C[C@@](C)(N)[C@@H](O)[C@@H](C)O3)[C@H](NC1=O)C(=O)N[C@@H]2C(=O)O | – | – | – | 8 | 0.5 | 8 | 0.5 | 2 | 2 | 0.25 | 0.25 |
| CCCCCCCCCCNC(=O)[C@H]1NC(=O)[C@H]2NC(=O)[C@H](NC(=O)[C@@H]3NC(=O)[C@H](CC(N)=O)NC(=O)[C@H](N)[C@H](O)c4ccc(c(Cl)c4)Oc4cc3cc(c4O[C@@H]3O[C@@H](CO)[C@H](O)[C@@H](O)[C@@H]3O[C@H]3C[C@@](C)(N)[C@@H](O)[C@@H](C)O3)Oc3cccc(c3)[C@H]2O[C@H]2C[C@@](C)(N)[C@@H](O)[C@@H](C)O2)c2ccc(O)c(c2)-c2c(O)cc(O)cc21 | – | – | – | 2 | 2 | 4 | 2 | 4 | 8 | 0.5 | 1 |
| CN[C@H](CC(C)C)C(=O)N[C@H]1C(=O)N[C@@H](CC(N)=O)C(=O)N[C@H]2C(=O)N[C@H]3C(=O)N[C@H](C(=O)N[C@H](C(=O)O)c4cc(O)cc(O)c4-c4cc3ccc4O)[C@H](O[C@H]3C[C@@](C)(N)[C@@H](O)[C@@H](C)O3)c3cccc(c3)Oc3cc2cc(c3O[C@@H]2O[C@@H](CO)[C@H](O)[C@@H](O)[C@@H]2O[C@H]2C[C@@](C)(NCc3ccc(-c4ccc(Cl)cc4)cc3)[C@@H](O)[C@@H](C)O2)Oc2ccc(cc2Cl)[C@H]1O | – | – | – | 4 | 4 | 8 | 2 | 4 | 4 | 2 | 4 |
